Experimental data: ChEMBL document CHEMBL5329210, “Novel piperazine-1,2,3-triazole leads for the potential treatment of pancreatic cancer” (RSC Med Chem, 2023)

Tests used:
HT-29 [1] = assay: Inhibition of cell growth of human HT-29 cells at 25 uM measured after 72 hrs by MTT assay relative to control; assay type: functional
Method in brief: (§1)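 MTT read-out. Cancer lines were grown in DMEM with 10% FBS, glutamine and antibiotics. MCF10A was grown in DMEM:F12 with 5% horse serum, EGF, hydrocortisone, cholera toxin and insulin. Cells were plated in duplicate at 2500–4000/well, and drug was added 24 h later. After 72 h, absorbance was read at 540 nm. Single-point lines used 25 μM. GI50 is 50% growth inhibition versus untreated control. n = 3.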

MCF7 [2] = assay: Inhibition of cell growth of human MCF7 cells at 25 uM measured after 72 hrs by MTT assay relative to control; assay type: functional; method in brief: as §1
A2780 [3] = assay: Inhibition of cell growth of human A2780 cells at 25 uM measured after 72 hrs by MTT assay relative to control; assay type: functional; method in brief: as §1
BE(2)-C [4] = assay: Inhibition of cell growth of human BE2C cells at 25 uM measured after 72 hrs by MTT assay relative to control; assay type: functional; method in brief: as §1
MIA PaCa-2 [5] = assay: Inhibition of cell growth of human MIA PaCa-2 cells at 25 uM measured after 72 hrs by MTT assay relative to control; assay type: functional; method in brief: as §1
BXPC-3 [6] = assay: Inhibition of cell growth of human BXPC-3 cells at 25 uM measured after 72 hrs by MTT assay relative to control; assay type: functional; method in brief: as §1
ASPC1 = assay: Inhibition of cell growth of human ASPC1 cells at 25 uM measured after 72 hrs by MTT assay relative to control; assay type: functional; method in brief: as §1
Capan-2 = assay: Inhibition of cell growth of human Capan-2 cells at 25 uM measured after 72 hrs by MTT assay relative to control; assay type: functional; method in brief: as §1
PANC-1 = assay: Inhibition of cell growth of human PANC-1 cells at 25 uM measured after 72 hrs by MTT assay relative to control; assay type: functional; method in brief: as §1
HPAC = assay: Inhibition of cell growth of human HPAC cells at 25 uM measured after 72 hrs by MTT assay relative to control; assay type: functional; method in brief: as §1
[7] = Inhibition of cell growth of human MCF-10A cells at 25 uM measured after 72 hrs by MTT assay relative to control; assay type: toxicity, cell-based; method in brief: as §1
BXPC-3 [8] = assay: Inhibition of cell growth of human BXPC-3 cells at 25 uM measured after 72 hrs by CCK8 assay relative to control; assay type: functional
Method in brief: (§2)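 Single 25 μM exposure, read by CCK-8, n = 3, relative to control. Seeding was 3×10^3/well for MiaPaCa2, 7×10^3/well for BxPC3 (in RPMI-1640/10% FBS) and 1×10^4/well for HPDE (in KSFM with rEGF/BPE). After 24 h attachment, cells were exposed for 72 h. CCK-8 was then incubated for 1 h, and A450 minus A650 was compared with 0.5% DMSO.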

MIA PaCa-2 [9] = assay: Inhibition of cell growth of human MIA PaCa-2 cells at 25 uM measured after 72 hrs by CCK8 assay relative to control; assay type: functional; method in brief: as §2
[10] = Inhibition of cell growth of human HPDE cells at 25 uM measured after 72 hrs by CCK8 assay relative to control; assay type: toxicity, cell-based; method in brief: as §2
U-87 MG = assay: Inhibition of cell growth of human U87 cells at 25 uM measured after 72 hrs by MTT assay relative to control
MCF7 [11] = assay: Inhibition of cell growth of human MCF7 cells at 25 uM measured after 72 hrs by MTT assay relative to control; conditions: MCF7, 72 h
BE(2)-C [12] = assay: Inhibition of cell growth of human BE2C cells at 25 uM measured after 72 hrs by MTT assay relative to control
[13] = Inhibition of cell growth of human SJG2 cells at 25 uM measured after 72 hrs by MTT assay relative to control; conditions: SJ-G2, 72 h
HT-29 [14] = assay: Inhibition of cell growth of human HT-29 cells at 25 uM measured after 72 hrs by MTT assay relative to control; conditions: HT-29, 72 h
A2780 [15] = assay: Inhibition of cell growth of human A2780 cells at 25 uM measured after 72 hrs by MTT assay relative to control; conditions: A2780, 72 h
A-431 = assay: Inhibition of cell growth of human A-431 cells at 25 uM measured after 72 hrs by MTT assay relative to control; conditions: A-431, 72 h
DU-145 = assay: Inhibition of cell growth of human DU-145 cells at 25 uM measured after 72 hrs by MTT assay relative to control; conditions: DU-145, 72 h
[16] = Inhibition of cell growth of human MCF-10A cells at 25 uM measured after 72 hrs by MTT assay relative to control
NCI-H460 = assay: Inhibition of cell growth of human NCI-H460 cells at 25 uM measured after 72 hrs by MTT assay relative to control; conditions: NCI-H460, 72 h

| SMILES | inhibition at 25 µM (BXPC-3 [8]) [%] | inhibition at 25 µM (MIA PaCa-2 [9]) [%] | inhibition at 72 h, 25 µM [10] [%] | inhibition at 25 µM (U-87 MG) [%] | inhibition at 25 µM (MCF7 [11]) [%] | inhibition at 25 µM (BE(2)-C [12]) [%] | inhibition at 25 µM [13] [%] | inhibition at 25 µM (HT-29 [14]) [%] | inhibition at 25 µM (A2780 [15]) [%] | inhibition at 25 µM (A-431) [%] | inhibition at 25 µM (DU-145) [%] | inhibition at 72 h, 25 µM [16] [%] | inhibition at 25 µM (NCI-H460) [%] | further results |
| --- | --- | --- | --- | --- | --- | --- | --- | --- | --- | --- | --- | --- | --- | --- |
| O=S(=O)(c1ccccc1C(F)(F)F)N1CCN(CCCn2cc(-c3ccc(C(F)(F)F)cc3)nn2)CC1 |  |  |  |  |  |  |  |  |  |  |  |  |  | inhibition at 25 µM (HT-29 [1]): 69%; inhibition at 25 µM (MCF7 [2]): 75%; inhibition at 25 µM (A2780 [3]): 80%; inhibition at 25 µM (BE(2)-C [4]): 62%; inhibition at 25 µM (MIA PaCa-2 [5]): 45%; inhibition at 25 µM (BXPC-3 [6]): 19%; inhibition at 25 µM (ASPC1): 50%; inhibition at 25 µM (Capan-2): 42%; inhibition at 25 µM (PANC-1): 54%; inhibition at 25 µM (HPAC): 29%; inhibition at 72 h, 25 µM [7]: 64% |
| COc1cccc(-c2cn(CCCN3CCN(S(=O)(=O)c4ccc(C(C)(C)C)cc4)CC3)nn2)c1 | < 10 | < 10 | 38.2 |  |  |  |  |  |  |  |  |  |  |  |
| CC(=O)Nc1ccc(S(=O)(=O)N2CCN(CCCn3cc(-c4ccccc4)nn3)CC2)cc1 |  | 30 |  | 10 | 24 | 32 | 59 | 31 | 47 | 31 | 34 | 44 | 23 |  |
| COc1cccc(-c2cn(CCCN3CCN(S(=O)(=O)c4ccc(Cl)cc4)CC3)nn2)c1 | 22.9 | < 10 | 54.3 |  |  |  |  |  |  |  |  |  |  |  |
| CCc1ccc(-c2cn(CCCN3CCN(S(=O)(=O)c4cccc(C(F)(F)F)c4)CC3)nn2)cc1 |  |  |  |  |  |  |  |  |  |  |  |  |  | inhibition at 25 µM (HT-29 [1]): 65%; inhibition at 25 µM (MCF7 [2]): 86%; inhibition at 25 µM (A2780 [3]): 86%; inhibition at 25 µM (BE(2)-C [4]): 61%; inhibition at 25 µM (MIA PaCa-2 [5]): 50%; inhibition at 25 µM (BXPC-3 [6]): 39%; inhibition at 25 µM (ASPC1): 60%; inhibition at 25 µM (Capan-2): 58%; inhibition at 25 µM (PANC-1): 59%; inhibition at 25 µM (HPAC): 41%; inhibition at 72 h, 25 µM [7]: 77% |
| CC(=O)Nc1ccc(S(=O)(=O)N2CCN(CCCn3cc(-c4ccc(C)cc4)nn3)CC2)cc1 |  | 38 |  | 22 | 42 | 36 | 72 | 46 | 57 | 40 | 61 | 67 | 34 |  |
| CC(=O)Nc1ccc(S(=O)(=O)N2CCN(CCCn3cc(-c4cccc(Cl)c4)nn3)CC2)cc1 |  | 32 |  | 1 | 31 | 27 | 33 | 42 | 49 | 2 | 24 | 43 | 18 |  |
| CCc1ccc(-c2cn(CCCN3CCN(S(=O)(=O)c4ccc(NC(C)=O)cc4)CC3)nn2)cc1 |  | 38 |  | < 0 | 30 | 36 | 29 | 64 | 59 | 16 | 42 | 67 | 32 |  |
| CC(=O)Nc1ccc(S(=O)(=O)N2CCN(CCCn3cc(-c4ccc(F)cc4)nn3)CC2)cc1 |  | 35 |  | 16 | 27 | 38 | 67 | 22 | 50 | 28 | 35 | 41 | 18 |  |
| CC(=O)Nc1ccc(S(=O)(=O)N2CCN(CCCn3cc(-c4ccc([N+](=O)[O-])cc4)nn3)CC2)cc1 |  | 40 |  | 27 | 47 | 42 | 37 | 50 | 72 | 33 | 48 | 69 | 40 |  |
| CC(=O)Nc1ccc(S(=O)(=O)N2CCN(CCCn3cc(-c4ccc(C(F)(F)F)cc4)nn3)CC2)cc1 |  | 43 |  | 16 | 42 | 41 | 42 | 59 | 67 | 31 | 52 | 73 | 30 |  |
| COc1cccc(-c2cn(CCCN3CCN(S(=O)(=O)c4ccc(F)cc4)CC3)nn2)c1 | 15.1 | < 10 | 40.8 |  |  |  |  |  |  |  |  |  |  |  |
| COc1cccc(-c2cn(CCCN3CCN(S(=O)(=O)c4ccc(C(C)=O)cc4)CC3)nn2)c1 | 22.8 | < 10 | 30.1 |  |  |  |  |  |  |  |  |  |  |  |
| CC(=O)Nc1ccc(S(=O)(=O)N2CCN(CCCn3cc(-c4ccc(Br)cc4)nn3)CC2)cc1 |  | 34 |  | 4 | 28 | 39 | 48 | 58 | 46 | 16 | 54 | 58 | 19 |  |
| COc1cccc(-c2cn(CCCN3CCN(S(=O)(=O)c4ccc(C(C)C)cc4)CC3)nn2)c1 | < 10 | 11.4 | 48.8 |  |  |  |  |  |  |  |  |  |  |  |
